Source: ChEMBL document CHEMBL3864121, “Development of ebsulfur analogues as potent antibacterials against methicillin-resistant Staphylococcus aureus” (Bioorg Med Chem, 2016)
In brackets after ≈: the same amount, converted by molar mass.

Tests used:
Format in all cases: functional
Staphylococcus aureus [1] = assay: Antibacterial activity against methicillin-resistant Staphylococcus aureus C7 measured after overnight incubation by broth double-dilution method
Procedure, shortened: (§1)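 MIC by broth double-dilution in liquid Mueller-Hinton medium. Values are reported in µg/mL.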

Staphylococcus aureus [2] = assay: Antibacterial activity against methicillin-resistant Staphylococcus aureus C14 measured after overnight incubation by broth double-dilution method; procedure, shortened: as §1
Staphylococcus aureus [3] = assay: Antibacterial activity against methicillin-resistant Staphylococcus aureus C1 measured after overnight incubation by broth double-dilution method; procedure, shortened: as §1
Staphylococcus aureus [4] = assay: Antibacterial activity against methicillin-resistant Staphylococcus aureus NRS4 measured after overnight incubation by broth double-dilution method; procedure, shortened: as §1
Staphylococcus aureus [5] = assay: Antibacterial activity against methicillin-resistant Staphylococcus aureus 2 measured after overnight incubation by broth double-dilution method; procedure, shortened: as §1
Staphylococcus aureus [6] = assay: Antibacterial activity against methicillin-resistant Staphylococcus aureus ATCC 33591 measured after overnight incubation by broth double-dilution method; procedure, shortened: as §1
Enterococcus = assay: Antibacterial activity against Vancomycin-resistant Enterococcus measured after overnight incubation by broth double-dilution method; procedure, shortened: as §1
Staphylococcus aureus [7] = assay: Antibacterial activity against methicillin-resistant Staphylococcus aureus USA600 measured after overnight incubation by broth double-dilution method; procedure, shortened: as §1
Staphylococcus aureus [8] = assay: Antibacterial activity against methicillin-sensitive Staphylococcus aureus ATCC 29213 measured after overnight incubation by broth double-dilution method; procedure, shortened: as §1
Enterococcus faecium = assay: Antibacterial activity against Enterococcus faecium BM4105-RF measured after overnight incubation by broth double-dilution method; procedure, shortened: as §1
Staphylococcus aureus [9] = assay: Antibacterial activity against methicillin-resistant Staphylococcus aureus S17 measured after overnight incubation by broth double-dilution method; procedure, shortened: as §1
Staphylococcus aureus [10] = assay: Antibacterial activity against methicillin-resistant Staphylococcus aureus G14 measured after overnight incubation by broth double-dilution method; procedure, shortened: as §1
Staphylococcus aureus [11] = assay: Antibacterial activity against methicillin-resistant Staphylococcus aureus G12 measured after overnight incubation by broth double-dilution method; procedure, shortened: as §1
Staphylococcus aureus [12] = assay: Antibacterial activity against methicillin-sensitive Staphylococcus aureus ATCC 25923 measured after overnight incubation by broth double-dilution method; procedure, shortened: as §1
Staphylococcus aureus [13] = assay: Antibacterial activity against methicillin-resistant Staphylococcus aureus BRS3 measured after overnight incubation by broth double-dilution method; procedure, shortened: as §1
Staphylococcus aureus [14] = assay: Antibacterial activity against methicillin-resistant Staphylococcus aureus USA200 measured after overnight incubation by broth double-dilution method; procedure, shortened: as §1
Enterococcus faecalis [15] = assay: Antibacterial activity against Enterococcus faecalis ATCC 49533 measured after overnight incubation by broth double-dilution method
Procedure, shortened: (§2)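 MIC by broth double-dilution in Mueller-Hinton medium. Re-testing at the time-kill inoculum used 1×10^6 CFU/mL.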

Staphylococcus aureus [16] = assay: Antibacterial activity against methicillin-resistant Staphylococcus aureus G1 measured after overnight incubation by broth double-dilution method; procedure, shortened: as §1
[17] = tested on: Mycolicibacterium smegmatis; assay: Antibacterial activity against Mycobacterium smegmatis MC2-155 measured after overnight incubation by broth double-dilution method; settings: str. MC2 155; procedure, shortened: as §1
Staphylococcus aureus [18] = assay: Antibacterial activity against methicillin-resistant Staphylococcus aureus USA100 measured after overnight incubation by broth double-dilution method; procedure, shortened: as §1
Enterococcus faecalis [19] = assay: Antibacterial activity against Enterococcus faecalis ATCC 29212 measured after overnight incubation by broth double-dilution method; procedure, shortened: as §2
[20] = tested on: Staphylococcus epidermidis; assay: Antibacterial activity against Staphylococcus epidermidis ATCC 35984 measured after overnight incubation by broth double-dilution method; settings: RP62A; procedure, shortened: as §2
Staphylococcus aureus [21] = assay: Antibacterial activity against methicillin-resistant Staphylococcus aureus S14 measured after overnight incubation by broth double-dilution method; procedure, shortened: as §1
Staphylococcus aureus [22] = assay: Antibacterial activity against methicillin-resistant Staphylococcus aureus NRS77 measured after overnight incubation by broth double-dilution method; procedure, shortened: as §1
Staphylococcus aureus [23] = assay: Antibacterial activity against methicillin-resistant Staphylococcus aureus C2 measured after overnight incubation by broth double-dilution method; procedure, shortened: as §1
Listeria monocytogenes = assay: Antibacterial activity against Listeria monocytogenes ATCC 19115 measured after overnight incubation by broth double-dilution method; procedure, shortened: as §2
Staphylococcus aureus [24] = assay: Antibacterial activity against methicillin-resistant Staphylococcus aureus USA300 measured after overnight incubation by broth double-dilution method; procedure, shortened: as §1
Staphylococcus aureus [25] = assay: Antibacterial activity against methicillin-resistant Staphylococcus aureus 1 measured after overnight incubation by broth double-dilution method; procedure, shortened: as §1
Staphylococcus aureus [26] = assay: Antibacterial activity against methicillin-resistant Staphylococcus aureus S24 measured after overnight incubation by broth double-dilution method; procedure, shortened: as §1
Staphylococcus aureus [27] = assay: Antibacterial activity against methicillin-resistant Staphylococcus aureus G6 measured after overnight incubation by broth double-dilution method; procedure, shortened: as §1
Staphylococcus aureus [28] = assay: Antibacterial activity against methicillin-resistant Staphylococcus aureus C19 measured after overnight incubation by broth double-dilution method; procedure, shortened: as §1
Staphylococcus aureus [29] = assay: Antibacterial activity against methicillin-resistant Staphylococcus aureus C16 measured after overnight incubation by broth double-dilution method; procedure, shortened: as §1
Staphylococcus aureus [30] = assay: Antibacterial activity against methicillin-resistant Staphylococcus aureus NRS51 measured after overnight incubation by broth double-dilution method; procedure, shortened: as §1
Staphylococcus aureus [31] = assay: Antibacterial activity against methicillin-sensitive Staphylococcus aureus ATCC 6538 measured after overnight incubation by broth double-dilution method; procedure, shortened: as §1
Staphylococcus aureus [32] = assay: Antibacterial activity against methicillin-resistant Staphylococcus aureus S22 measured after overnight incubation by broth double-dilution method; procedure, shortened: as §1

| Structure (SMILES) | MIC (Staphylococcus aureus [1]) | MIC (Staphylococcus aureus [2]) | MIC (Staphylococcus aureus [3]) | MIC (Staphylococcus aureus [4]) | MIC (Staphylococcus aureus [5]) | MIC (Staphylococcus aureus [6]) | MIC (Enterococcus) | MIC (Staphylococcus aureus [7]) | MIC (Staphylococcus aureus [8]) | MIC (Enterococcus faecium) | MIC (Staphylococcus aureus [9]) | MIC (Staphylococcus aureus [10]) | MIC (Staphylococcus aureus [11]) | MIC (Staphylococcus aureus [12]) | MIC (Staphylococcus aureus [13]) | MIC (Staphylococcus aureus [14]) | MIC (Enterococcus faecalis [15]) | MIC (Staphylococcus aureus [16]) | MIC [17] | MIC (Staphylococcus aureus [18]) | other results |
| --- | --- | --- | --- | --- | --- | --- | --- | --- | --- | --- | --- | --- | --- | --- | --- | --- | --- | --- | --- | --- | --- |
| Cc1cc(C)cc(-n2sc3ccccc3c2=O)c1 | 3.9 µg/mL (≈ 15.3 µM) | 15.6 µg/mL (≈ 61.1 µM) | 3.9 µg/mL (≈ 15.3 µM) | 7.8 µg/mL (≈ 30.5 µM) | 7.8 µg/mL (≈ 30.5 µM) | 1 µg/mL (≈ 3.92 µM) | 3.9 µg/mL (≈ 15.3 µM) | 7.8 µg/mL (≈ 30.5 µM) | 3.9 µg/mL (≈ 15.3 µM) | 15.6 µg/mL (≈ 61.1 µM) | 3.9 µg/mL (≈ 15.3 µM) | 3.9 µg/mL (≈ 15.3 µM) | 7.8 µg/mL (≈ 30.5 µM) | 7.8 µg/mL (≈ 30.5 µM) | 7.8 µg/mL (≈ 30.5 µM) | 7.8 µg/mL (≈ 30.5 µM) | 15.6 µg/mL (≈ 61.1 µM) | 7.8 µg/mL (≈ 30.5 µM) | 3.9 µg/mL (≈ 15.3 µM) | 3.9 µg/mL (≈ 15.3 µM) | MIC (Enterococcus faecalis [19]): 15.6 µg/mL (≈ 61.1 µM); MIC [20]: 3.9 µg/mL (≈ 15.3 µM); MIC (Staphylococcus aureus [21]): ≤ 0.25 µg/mL; MIC (Staphylococcus aureus [22]): 7.8 µg/mL (≈ 30.5 µM); MIC (Staphylococcus aureus [23]): 3.9 µg/mL (≈ 15.3 µM); MIC (Listeria monocytogenes): 7.8 µg/mL (≈ 30.5 µM); MIC (Staphylococcus aureus [24]): 7.8 µg/mL (≈ 30.5 µM); MIC (Staphylococcus aureus [25]): 7.8 µg/mL (≈ 30.5 µM); MIC (Staphylococcus aureus [26]): 7.8 µg/mL (≈ 30.5 µM); MIC (Staphylococcus aureus [27]): 7.8 µg/mL (≈ 30.5 µM); MIC (Staphylococcus aureus [28]): 7.8 µg/mL (≈ 30.5 µM); MIC (Staphylococcus aureus [29]): 7.8 µg/mL (≈ 30.5 µM); MIC (Staphylococcus aureus [30]): 7.8 µg/mL (≈ 30.5 µM); MIC (Staphylococcus aureus [31]): 7.8 µg/mL (≈ 30.5 µM); MIC (Staphylococcus aureus [32]): 3.9 µg/mL (≈ 15.3 µM) |
| CCCCCCCCCCCCn1sc2ccccc2c1=O | 2 µg/mL (≈ 6.26 µM) | 15.6 µg/mL (≈ 48.8 µM) | 3.9 µg/mL (≈ 12.2 µM) | 3.9 µg/mL (≈ 12.2 µM) | 1 µg/mL (≈ 3.13 µM) | 2 µg/mL (≈ 6.26 µM) | 1 µg/mL (≈ 3.13 µM) | 7.8 µg/mL (≈ 24.4 µM) | 3.9 µg/mL (≈ 12.2 µM) | 3.9 µg/mL (≈ 12.2 µM) | 1 µg/mL (≈ 3.13 µM) | 2 µg/mL (≈ 6.26 µM) | 1 µg/mL (≈ 3.13 µM) | 3.9 µg/mL (≈ 12.2 µM) | 15.6 µg/mL (≈ 48.8 µM) | 7.8 µg/mL (≈ 24.4 µM) | > 125 µg/mL | 0.5 µg/mL (≈ 1.56 µM) | 7.8 µg/mL (≈ 24.4 µM) | 3.9 µg/mL (≈ 12.2 µM) | MIC (Enterococcus faecalis [19]): > 125 µg/mL; MIC [20]: 0.25 µg/mL (≈ 0.782 µM); MIC (Staphylococcus aureus [21]): 1 µg/mL (≈ 3.13 µM); MIC (Staphylococcus aureus [22]): 2 µg/mL (≈ 6.26 µM); MIC (Staphylococcus aureus [23]): 1 µg/mL (≈ 3.13 µM); MIC (Listeria monocytogenes): 15.6 µg/mL (≈ 48.8 µM); MIC (Staphylococcus aureus [24]): 7.8 µg/mL (≈ 24.4 µM); MIC (Staphylococcus aureus [25]): 0.25 µg/mL (≈ 0.782 µM); MIC (Staphylococcus aureus [26]): 1 µg/mL (≈ 3.13 µM); MIC (Staphylococcus aureus [27]): 1 µg/mL (≈ 3.13 µM); MIC (Staphylococcus aureus [28]): 1 µg/mL (≈ 3.13 µM); MIC (Staphylococcus aureus [29]): 3.9 µg/mL (≈ 12.2 µM); MIC (Staphylococcus aureus [30]): 3.9 µg/mL (≈ 12.2 µM); MIC (Staphylococcus aureus [31]): 62.5 µg/mL (≈ 196 µM); MIC (Staphylococcus aureus [32]): 3.9 µg/mL (≈ 12.2 µM) |
